Common to all, as to assay type: functional
The test system of one test is Streptococcus pneumoniae. Put plainly: In vitro antibacterial activity against Streptococcus pneumoniae type III. The gist of the method:
(§1)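 MIC (μg/mL) determined by agar dilution on Mueller–Hinton agar. Plates were incubated at 35 °C for 18 h. MIC was taken as the lowest agent concentration that prevented visible growth.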

A further test concerns Staphylococcus aureus. Description: In vitro antibacterial activity against Staphylococcus aureus Smith. An outline of the steps:
as §1

The test system of the next test is Escherichia coli. Put plainly: In vitro antibacterial activity against Escherichia coli NIHJ JC-2. The gist of the method:
as §1

The test system of a further test is Pseudomonas aeruginosa. Put plainly: In vitro antibacterial activity against Pseudomonas aeruginosa IID1210. An outline of the steps: as §1

Drawing on ChEMBL document CHEMBL1144355, “Synthesis and antibacterial activity of the 4-quinolone-3-carboxylic acid derivatives having a trifluoromethyl group as a novel N-1 substituent” (2005), this text covers MIC for nine molecules.

Values after ≈ are worked out from the molar mass of the structure shown.

Take `CN1CCN(c2cc3c(cc2F)c(=O)c(C(=O)O)cn3-c2ccc(F)cc2F)CC1`: the minimal inhibitory concentration (MIC) in the test on Streptococcus pneumoniae turned out to be 0.39 µg/mL (≈ 0.934 µM); with Staphylococcus aureus it was 0.1 µg/mL (≈ 0.24 µM); with Escherichia coli, 0.1 µg/mL (≈ 0.24 µM); in the test on Pseudomonas aeruginosa it was 3.13 µg/mL (≈ 7.5 µM).
Take `CN1CCN(c2cc3c(cc2F)c(=O)c(C(=O)O)cn3C)CC1`: the minimum inhibitory concentration (MIC) in the test on Streptococcus pneumoniae amounted to 6.25 µg/mL (≈ 19.6 µM); against Staphylococcus aureus it was 0.39 µg/mL (≈ 1.22 µM); with Escherichia coli it was 0.05 µg/mL (≈ 0.157 µM); with Pseudomonas aeruginosa, 1.56 µg/mL (≈ 4.89 µM).
For `NC1CCN(c2cc3c(cc2F)c(=O)c(C(=O)O)cn3C(F)(F)F)C1` (stereo unspecified), the MIC in the test with Streptococcus pneumoniae was 12.5 µg/mL (≈ 34.8 µM); against Staphylococcus aureus it was 1.56 µg/mL (≈ 4.34 µM); in the test with Escherichia coli, 0.39 µg/mL (≈ 1.09 µM); in the test with Pseudomonas aeruginosa, more than 12.5 µg/mL.
As to `CN1CCN(c2cc3c(cc2F)c(=O)c(C(=O)O)cn3CCF)CC1`, the MIC with Streptococcus pneumoniae was 1.56 µg/mL (≈ 4.44 µM); in the test with Staphylococcus aureus it was 0.2 µg/mL (≈ 0.569 µM); in the test on Escherichia coli it was 0.0125 µg/mL (≈ 0.0356 µM); against Pseudomonas aeruginosa it was 1.56 µg/mL (≈ 4.44 µM).
Turning to `CN1CCN(c2cc3c(cc2F)c(=O)c(C(=O)O)cn3C(C)(C)C)CC1`, the minimal inhibitory concentration (MIC) worked out at 0.78 µg/mL (≈ 2.16 µM) with Streptococcus pneumoniae, 0.2 µg/mL (≈ 0.553 µM) in the test with Staphylococcus aureus, 0.025 µg/mL (≈ 0.0692 µM) in the test with Escherichia coli and 1.56 µg/mL (≈ 4.32 µM) with Pseudomonas aeruginosa.
In the same order, the values of `CN1CCN(c2cc3c(cc2F)c(=O)c(C(=O)O)cn3C2CC2)CC1` are 0.39 µg/mL (≈ 1.13 µM), 0.1 µg/mL (≈ 0.29 µM), not above 0.0063 µg/mL and 0.78 µg/mL (≈ 2.26 µM).
As to `CN1CCN(c2cc3c(cc2F)c(=O)c(C(=O)O)cn3C(F)(F)F)CC1.Cl`, the minimal inhibitory concentration (MIC) with Streptococcus pneumoniae was determined as 3.13 µg/mL; in the test with Staphylococcus aureus, 0.78 µg/mL; against Escherichia coli, 0.05 µg/mL; with Pseudomonas aeruginosa it was 6.25 µg/mL.
`CCn1cc(C(=O)O)c(=O)c2cc(F)c(N3CCNCC3)cc21` [NORFLOXACIN]: the minimum inhibitory concentration (MIC) worked out at 3.13 µg/mL (≈ 9.8 µM) with Streptococcus pneumoniae, 0.39 µg/mL (≈ 1.22 µM) with Staphylococcus aureus, 0.05 µg/mL (≈ 0.157 µM) with Escherichia coli and 1.56 µg/mL (≈ 4.89 µM) against Pseudomonas aeruginosa.
Take `CCn1cc(C(=O)O)c(=O)c2cc(F)c(N3CCN(C)CC3)cc21` [PEFLOXACIN]: the MIC against Streptococcus pneumoniae is 3.13 µg/mL (≈ 9.39 µM); against Staphylococcus aureus it was 0.2 µg/mL (≈ 0.6 µM); in the test with Escherichia coli it was 0.025 µg/mL (≈ 0.075 µM); in the test with Pseudomonas aeruginosa, 1.56 µg/mL (≈ 4.68 µM).

What is called MIC is the lowest concentration that inhibits growth of the organism. Read a low MIC as a more susceptible organism.
